The results in this text go back to ChEMBL document CHEMBL4613283, “Synthesis, Antiproliferative Effect, and Topoisomerase II Inhibitory Activity of 3-Methyl-2-phenyl-1H-indoles” (2020).

One assay concerns HeLa. Nature of the assay: Growth inhibition of human HeLa cells incubated for 72 hrs by trypan blue assay. In kind it is functional. A digest of the protocol:
(§1)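 HeLa, A2780 and MSTO-211H human tumor cells; GI50 taken as the concentration (μM) inhibiting growth of 50% of cells relative to an untreated control culture; mean ± SD of at least three independent experiments.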

Assay [1] relates to A2780. In words: Growth inhibition of human A2780 cells incubated for 72 hrs by trypan blue assay. Type of assay: functional. To be noted: A2780, 72 h. A digest of the protocol:
as §1

Another assay has as its system MSTO-211H. In words: Growth inhibition of human MSTO-211H cells incubated for 72 hrs by trypan blue assay. Type of assay: functional. The method in brief: as §1
The target in assay [2] is DNA topoisomerase 2-alpha (Homo sapiens) (UniProt P11388). Nature of the assay: Inhibition of recombinant human topoisomerase 2 alpha-mediated relaxation of supercoiled pBR322 DNA at 100 uM incubated for 30 mins by ethidium bromide staining based agarose gel electrophoresis method. A digest of the protocol:
(§2)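 Supercoiled pBR322 plasmid incubated with human recombinant topoisomerase II without or with compound at 100 μM, or at 25 and 50 μM; m-AMSA 20 μM as reference; relaxation inhibition judged from electrophoretic pattern of supercoiled DNA versus relaxed topoisomers.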

Assay [3] shares this target. In words: Inhibition of recombinant human topoisomerase 2 alpha-mediated relaxation of supercoiled pBR322 DNA at 100 uM incubated for 30 mins by ethidium bromide staining based agarose gel electrophoresis method relative to control. A digest of the protocol:
as §2

Assay [4] shares this target. Nature of the assay: Inhibition of recombinant human topoisomerase 2 alpha-mediated relaxation of supercoiled pBR322 DNA at 25 uM incubated for 30 mins by ethidium bromide staining based agarose gel electrophoresis method. A digest of the protocol:
as §2

For assay [5] the target is unchanged. Nature of the assay: Inhibition of recombinant human topoisomerase 2 alpha-mediated relaxation of supercoiled pBR322 DNA at 50 uM incubated for 30 mins by ethidium bromide staining based agarose gel electrophoresis method. The method in brief: as §2
For assay [6] the target is unchanged. In words: Inhibition of recombinant human topoisomerase 2 alpha-mediated relaxation of supercoiled pBR322 DNA at 50 uM incubated for 30 mins by ethidium bromide staining based agarose gel electrophoresis method relative to control. The method in brief:
as §2

Assay [7] concerns A2780. Nature of the assay: Induction of apoptosis in human A2780 cells assessed as depolarization of mitochondrial membrane potential at 10 uM incubated for 28 hrs by JC-1 staining based flow cytometry (reference value: 3.8 %). Type of assay: functional. The method in brief: (§3)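 A2780 cells exposed 28 h to increasing concentrations versus untreated control, stained with JC-1 and analysed by flow cytometry; mitochondrial potential read as red aggregate versus green monomer fluorescence; percentages of cells with polarized and depolarized mitochondria reported.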

In assay [8] the test system is A2780. In words: Induction of apoptosis in human A2780 cells assessed as polarization of mitochondrial membrane potential at 10 uM incubated for 28 hrs by JC-1 staining based flow cytometry (reference value: 96.1 %). In kind it is functional. A digest of the protocol:
as §3
(In general: Flow cytometry measures light scatter and fluorescence of single cells or particles in a stream.)

The subject of assay [9] is A2780. In words: Induction of apoptosis in human A2780 cells assessed as depolarization of mitochondrial membrane potential at 50 uM incubated for 28 hrs by JC-1 staining based flow cytometry (reference value: 3.8 %). In kind it is functional. The method in brief:
as §3

Assay [10] relates to A2780. Nature of the assay: Induction of apoptosis in human A2780 cells assessed as polarization of mitochondrial membrane potential at 50 uM incubated for 28 hrs by JC-1 staining based flow cytometry (reference value: 96.1 %). Type of assay: functional. The method in brief: as §3
Assay [11] has as its system A2780. In words: Induction of apoptosis in human A2780 cells assessed as increase in sub-G0 accumulation at 50 uM incubated for 28 hrs by propidium iodide staining based flow cytometry relative to control. In kind it is functional. A digest of the protocol:
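A2780 cells treated 28 h at 10 and 50 μM alongside untreated control, stained with propidium iodide, DNA content per cell measured by flow cytometry; apoptotic fraction taken as sub-G0 (hypodiploid) peak.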

In assay [12] the test system is A2780. Nature of the assay: Induction of apoptosis in human A2780 cells assessed as decrease of mitochondrial membrane potential incubated for 28 hrs by JC-1 staining based flow cytometry.

Each structure is given as a SMILES string. Calls of active or inactive are those of the source. The calls are words filed in the database; no cut-off is given here.

Sequence of DNA topoisomerase 2-alpha (Homo sapiens) (P11388 whole entry): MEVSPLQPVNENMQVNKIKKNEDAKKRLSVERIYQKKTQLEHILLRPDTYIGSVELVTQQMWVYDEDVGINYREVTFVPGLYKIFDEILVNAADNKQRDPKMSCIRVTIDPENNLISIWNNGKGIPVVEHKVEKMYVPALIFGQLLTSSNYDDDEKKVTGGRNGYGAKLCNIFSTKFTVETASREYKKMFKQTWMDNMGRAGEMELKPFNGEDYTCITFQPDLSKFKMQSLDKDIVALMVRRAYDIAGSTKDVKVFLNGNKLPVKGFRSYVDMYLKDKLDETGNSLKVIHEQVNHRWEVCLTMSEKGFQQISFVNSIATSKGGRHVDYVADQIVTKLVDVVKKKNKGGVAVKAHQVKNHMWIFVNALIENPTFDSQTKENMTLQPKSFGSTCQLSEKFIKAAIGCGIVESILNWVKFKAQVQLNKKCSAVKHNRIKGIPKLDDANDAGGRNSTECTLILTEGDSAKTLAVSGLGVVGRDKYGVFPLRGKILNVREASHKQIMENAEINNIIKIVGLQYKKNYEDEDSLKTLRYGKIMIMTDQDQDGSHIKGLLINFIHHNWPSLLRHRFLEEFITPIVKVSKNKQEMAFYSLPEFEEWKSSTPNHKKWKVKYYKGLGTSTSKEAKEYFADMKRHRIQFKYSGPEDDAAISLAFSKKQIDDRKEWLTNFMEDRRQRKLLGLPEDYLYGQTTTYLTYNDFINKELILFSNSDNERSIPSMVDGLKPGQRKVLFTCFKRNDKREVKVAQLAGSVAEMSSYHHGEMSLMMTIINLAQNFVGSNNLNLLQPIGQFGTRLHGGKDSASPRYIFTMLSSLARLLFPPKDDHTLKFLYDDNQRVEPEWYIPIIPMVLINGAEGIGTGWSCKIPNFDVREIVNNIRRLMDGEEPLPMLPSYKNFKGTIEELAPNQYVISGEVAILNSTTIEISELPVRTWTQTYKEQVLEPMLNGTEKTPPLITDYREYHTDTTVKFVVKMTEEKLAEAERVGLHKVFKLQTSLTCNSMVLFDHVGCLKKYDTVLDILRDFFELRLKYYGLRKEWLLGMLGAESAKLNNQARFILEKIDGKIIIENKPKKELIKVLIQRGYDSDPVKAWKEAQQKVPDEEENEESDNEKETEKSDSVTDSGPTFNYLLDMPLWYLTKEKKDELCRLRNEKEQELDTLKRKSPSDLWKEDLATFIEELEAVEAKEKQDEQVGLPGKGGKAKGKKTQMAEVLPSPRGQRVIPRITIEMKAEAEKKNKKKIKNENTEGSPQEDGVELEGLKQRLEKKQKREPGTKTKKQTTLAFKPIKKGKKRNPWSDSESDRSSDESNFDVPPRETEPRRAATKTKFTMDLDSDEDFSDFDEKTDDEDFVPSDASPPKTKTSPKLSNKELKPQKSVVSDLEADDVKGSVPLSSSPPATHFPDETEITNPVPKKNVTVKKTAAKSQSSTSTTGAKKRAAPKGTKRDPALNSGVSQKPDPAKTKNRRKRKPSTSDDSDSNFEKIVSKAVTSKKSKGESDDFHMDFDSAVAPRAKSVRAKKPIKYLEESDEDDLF

For orientation: GI50 means the concentration giving 50% growth inhibition. Lower therefore signals more potent growth inhibition. Consider `Cc1c(-c2ccc(OC(=O)c3c[nH]cn3)cc2)[nH]c2ccccc12`, for which the 50% growth inhibitory concentration (GI50) with HeLa, in the assay on A2780 [1] and with MSTO-211H was greater than 20 µM throughout.

One may read the inhibition as the drop in the measured response relative to a control, in per cent. Turning to `Cc1c(-c2ccc(O)cc2)n(CCCCOc2ccccc2)c2ccccc12`, the results for the GI50 in the assay with HeLa, with A2780 [1] and in the assay with MSTO-211H were 11 µM, 3.1 µM and 3.3 µM, respectively. The inhibition entry in [2] was “Active”.

Turning to `COc1ccc2c(c1)c(C)c(-c1ccc(OC)c(OC)c1)n2CCCCOc1ccccc1`, the GI50 in the assay on HeLa was greater than 20 µM; in the assay with A2780 [1], 17 µM; with MSTO-211H it was 13 µM. Besides, in [2], the inhibition entry was “inactive”.

For `Cc1c(-c2ccc(O)c(O)c2)n(CCCOc2ccccc2)c2ccc(O)cc12`, the results for the concentration for 50% growth inhibition (GI50) with HeLa, in the assay with A2780 [1] and in the assay with MSTO-211H were 18 µM, 7.4 µM and 7.1 µM, respectively. Moreover, the inhibition result in assay [2] was “Active”.

`Cc1c(-c2ccc(O)cc2)[nH]c2ccccc12`: the GI50 in the assay on HeLa, with A2780 [1] and with MSTO-211H was greater than 20 µM throughout.

In the case of `Cc1c(-c2ccc(O)cc2)n(CCOc2ccccc2)c2ccc(O)cc12`, the concentration for 50% growth inhibition (GI50) in the assay with HeLa is 15 µM; with A2780 [1] it was 4.7 µM; in the assay with MSTO-211H it was 7.6 µM. In addition, the inhibition result in assay [2] was “Active”.

Take `COc1cc(NS(C)(=O)=O)ccc1Nc1c2ccccc2nc2ccccc12` [AMSACRINE]: the results for the GI50 in the assay with HeLa, in the assay on A2780 [1] and in the assay with MSTO-211H were 0.031 µM, 0.027 µM and 0.019 µM, respectively.

`CCCn1c(-c2ccc(O)cc2)c(C)c2cc(O)ccc21`: the GI50 in the assay with HeLa turned out to be 7.9 µM; in the assay on A2780 [1] it was 2.3 µM; with MSTO-211H, 2.9 µM. Also, the inhibition result in assay [2] is “Active”.

With `CCCn1c(-c2ccc(O)cc2)c(C)c2ccccc21`, the results for the 50% growth inhibitory concentration (GI50) in the assay with HeLa, in the assay on A2780 [1] and in the assay on MSTO-211H were greater than 20 µM, 9 µM and 7.1 µM, respectively. In addition, in [2], the inhibition result was “inactive”.

`Cc1c(-c2ccc(O)c(O)c2)n(C)c2ccc(O)cc12`: the GI50 in the assay on HeLa was greater than 20 µM; in the assay with A2780 [1] it was 14 µM; in the assay with MSTO-211H, greater than 20 µM. Also, the inhibition entry in assay [2] was “inactive”.

Regarding `Cc1c(-c2ccc(O)c(O)c2)[nH]c2ccc(O)cc12`, the values for the GI50 with HeLa, in the assay with A2780 [1] and with MSTO-211H were greater than 20 µM, 2.2 µM and greater than 20 µM, respectively. Moreover, the inhibition in assay [3] was determined as 100%. Also, the inhibition entry in assay [4] and in assay [5] was “Active” in each case.

In the case of `Cc1ncsc1C(=O)Oc1ccc(-c2[nH]c3ccccc3c2C)cc1`, the GI50 is greater than 20 µM with HeLa, 13 µM in the assay with A2780 [1] and greater than 20 µM with MSTO-211H.

On to `CCOC(=O)Cn1c(-c2ccc(O)cc2)c(C)c2ccccc21`, for which the concentration for 50% growth inhibition (GI50) was greater than 20 µM with HeLa, 13 µM with A2780 [1] and greater than 20 µM in the assay with MSTO-211H. The inhibition result in [2] is “inactive”.

On to `Cc1c(-c2ccc(O)cc2)n(CC(=O)O)c2ccccc12`, for which the 50% growth inhibitory concentration (GI50) in the assay with HeLa, in the assay on A2780 [1] and with MSTO-211H was greater than 20 µM each time. Moreover, the inhibition entry in [2] was “inactive”.

Consider `Cc1c(-c2ccc(O)c(O)c2)n(CCCCOc2ccccc2)c2ccc(O)cc12`, for which the concentration for 50% growth inhibition (GI50) worked out at 10 µM in the assay with HeLa, 4.3 µM in the assay on A2780 [1] and 3.4 µM in the assay with MSTO-211H. Moreover, in [2], the inhibition result is “Active”.

Regarding `Cc1c(-c2ccc(O)cc2)n(CCCCOc2ccccc2)c2ccc(O)cc12`, the GI50 in the assay on HeLa was determined as 4 µM; in the assay with A2780 [1], 2 µM; in the assay on MSTO-211H, 2.9 µM. In assay [2], the inhibition result is “Active”.

As to `Cc1c(-c2ccc(O)cc2)n(CCCOc2ccccc2)c2ccc(O)cc12`, the GI50 was 4.4 µM in the assay on HeLa, 2.2 µM with A2780 [1] and 2.4 µM in the assay on MSTO-211H. In addition, the inhibition result in assay [2], in assay [4] and in assay [5] was “Active” throughout. Also, the inhibition in assay [6] was 100%. Moreover, the Activity is 12.6% in the assay on A2780 [7]; 87% in the assay on A2780 [8]; 42.2% in the assay with A2780 [9]; 57.7% in the assay with A2780 [10]; 30% with A2780 [11]; “Dose-dependent effect” in the assay with A2780 [12].

`Cc1c(-c2ccc(O)cc2)[nH]c2ccc(O)cc12`: the figures for the 50% growth inhibitory concentration (GI50) in the assay on HeLa, with A2780 [1] and in the assay on MSTO-211H were 16 µM, 11 µM and greater than 20 µM, respectively. In addition, the inhibition result in [2] is “Active”. The inhibition entry in assay [4] and in assay [5] was “inactive” each time.

In the case of `CCCn1c(-c2ccc(O)c(O)c2)c(C)c2cc(O)ccc21`, the GI50 in the assay with HeLa was greater than 20 µM; in the assay with A2780 [1], 8.4 µM; with MSTO-211H it was greater than 20 µM. In [2], the inhibition entry is “Active”.

For the molecule `O=c1c(O)c(-c2ccc(O)c(O)c2)oc2cc(O)cc(O)c12` [QUERCETIN], the 50% growth inhibitory concentration (GI50) in the assay with HeLa is 17.7 µM; in the assay on A2780 [1] it was 19.7 µM; in the assay with MSTO-211H, greater than 20 µM.
